Experimental data published in ChEMBL document CHEMBL1828538, “Synthesis and pharmacological evaluation of indole-based sigma receptor ligands” (Eur J Med Chem, 2011).

Experiments:
[1] = target: Sigma non-opioid intracellular receptor 1 (Rattus norvegicus, UniProt Q9R0C9); assay: Displacement of (-)-[3H]pentazocine from sigma 1 receptor in rat brain membrane after 120 mins; type: cell membranes
Rattus norvegicus = species on record: Rattus norvegicus; assay: Selectivity ratio of Ki for sigma 1 receptor in rat brain membrane to sigma 2 receptor in rat brain membrane; type: cell membranes
[2] = Displacement of [3H]di-o-tolylguanidine from sigma 2 receptor in rat brain membrane after 120 mins; type: cell membranes
Summary of the method: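 Rat whole-brain homogenate without cerebellum (400–500 μg) incubated with 3 nM [3H]DTG plus 300 nM (+)-pentazocine to mask sigma-1 sites. Filtration through PEI-soaked glass fiber, scintillation counting, run in duplicate. Ki by Cheng-Prusoff.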

[3] = Binding affinity to sigma 2 receptor
Summary of the method: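 Rat whole-brain homogenate without cerebellum (400–500 μg) incubated with 3 nM [3H]DTG plus 300 nM (+)-pentazocine to mask sigma-1 sites. […] Filtration through PEI-soaked glass fiber, scintillation counting, run in duplicate. Ki by Cheng-Prusoff.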

Sequence of Sigma non-opioid intracellular receptor 1 (Q9R0C9 whole entry): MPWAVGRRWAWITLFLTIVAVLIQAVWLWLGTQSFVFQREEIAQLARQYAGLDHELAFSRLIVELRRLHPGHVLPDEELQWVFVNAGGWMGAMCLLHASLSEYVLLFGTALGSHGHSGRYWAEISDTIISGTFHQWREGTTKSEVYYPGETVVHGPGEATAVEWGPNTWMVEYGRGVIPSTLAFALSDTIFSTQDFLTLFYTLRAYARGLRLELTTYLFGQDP

Fc1ccc(N2CCN(CCCCn3ccc4ccccc43)CC2)cc1
Ki [1]: 71.5 nM
Ratio Ki (Rattus norvegicus): 5.4

c1ccc(-c2cn(CCCCN3CCN(C4CCCCC4)CC3)c3ccccc23)cc1
Ki [1]: 92.4 nM
Ki [2]: 12.3 nM
Ratio Ki (Rattus norvegicus): 7.5

Fc1ccc(N2CCN(CCCCn3cc(-c4ccoc4)c4ccccc43)CC2)cc1
Ki [1]: 279 nM
Ki [2]: 157 nM
Ratio Ki (Rattus norvegicus): 1.8

COc1cc2c(cc1OC)CN(CCCCn1cc(-c3ccoc3)c3ccccc31)CC2
Ki [1]: 614 nM
Ki [2]: 12 nM
Ratio Ki (Rattus norvegicus): 51.1

COc1cc2c(cc1OC)CN(CCCCn1ccc3cc(C(C)=O)ccc31)CC2
Ki [1]: 14.6 nM
Ki [2]: 1.42 nM
Ratio Ki (Rattus norvegicus): 10.2

COc1cc2c(cc1OC)CN(CCCCNC(=O)c1cc(Br)cc(OC)c1OC)CC2
Ki [3]: 8.2 nM

CC(=O)c1ccc2c(ccn2CCCCN2CCN(c3ccc(F)cc3)CC2)c1
Ki [1]: 2.13 nM
Ki [2]: 3.3 nM
Ratio Ki (Rattus norvegicus): 0.6

COc1cc2c(cc1OC)CN(CCCCn1cc(-c3ccccc3)c3ccccc31)CC2
Ki [1]: 714 nM
Ki [2]: 46.3 nM
Ratio Ki (Rattus norvegicus): 15.4

c1ccc2c(c1)c(-c1ccoc1)cn2CCCCN1CCN(C2CCCCC2)CC1
Ki [1]: 34.5 nM
Ki [2]: 10.1 nM
Ratio Ki (Rattus norvegicus): 3.4

Fc1ccc(N2CCN(CCCCn3cc(-c4ccccc4)c4ccccc43)CC2)cc1
Ki [1]: 222 nM
Ki [2]: 9.96 nM
Ratio Ki (Rattus norvegicus): 22.3

Fc1ccc(-c2cn(CCCCN3CCN(C4CCCCC4)CC3)c3ccccc23)cc1
Ratio Ki (Rattus norvegicus): 4

COc1cc2c(cc1OC)CN(CCCCn1ccc3ccccc31)CC2
Ki [1]: 141 nM

CC(=O)c1ccc2c(ccn2CCCCN2CCN(C3CCCCC3)CC2)c1
Ki [1]: 5.33 nM
Ki [2]: 2.31 nM
Ratio Ki (Rattus norvegicus): 2.3
